Experimental data from the array DNA melting data of Ke et al. (doi:10.1101/2024.01.08.574731).

Legend:
[1] = folding enthalpy; higher = less favourable; fluorescence melt of hairpins on a sequencing array, two-state fit; conditions: sodium 0.088 M
Method in brief: (§1)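 Library hairpins on a sequenced MiSeq flow cell carried annealed Cy3 and quencher oligos, and their Cy3 fluorescence was imaged in 50 mM Na-HEPES pH 8.0 with 25 mM NaCl, in 2.5 °C steps up to 60 °C. Signals were normalised to Cy3 before quenching and to control constructs. Melting temperature and folding enthalpy were obtained from bootstrapped two-state fits, combined by inverse-variance weighting across four replicates, and the fitted temperatures were then raised by 9.35 °C to match UV melts.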

[2] = melting temperature; fluorescence melt of hairpins on a sequencing array, two-state fit, raised by 9.35 °C to match UV melts; conditions: sodium 0.088 M
Method in brief: as §1

With GCGGACACGAAAGTGCGC (((..(((....)))))) as the sequence, how does the folding enthalpy [1] read?
The folding enthalpy was -26.1 kcal/mol.

And the Tm [2]?
The Tm was 55.6 °C.

Which folding enthalpy [1] does the source give for GCGGACCACCGC ((((....)))) here?
The folding enthalpy was -24.2 kcal/mol.

And the Tm [2]?
The Tm was 59.9 °C.

For GCGGACGAAAGTCAACGC ((((((....)))..))), which folding enthalpy [1] is on record?
The folding enthalpy was -42 kcal/mol.

And the Tm [2]?
The Tm was 54.3 °C.

Which results are given for GCGGACGAAAGTCTCGC ((((((....))).)))?
folding enthalpy [1]: -18.9 kcal/mol; Tm [2]: 55.2 °C

For GCGGACGAAAGTCTTCGC ((((((....)))..))), which folding enthalpy [1] is on record?
Its folding enthalpy is -23.4 kcal/mol.

What about the Tm [2] of the same sequence?
The Tm was 45.9 °C.

With GCGGACGCCGC ((((...)))) as the sequence, how does the folding enthalpy [1] read?
The folding enthalpy was -19.1 kcal/mol.

And the Tm [2]?
The Tm was 58.3 °C.

Which folding enthalpy [1] does the source give for GCGGACGGAAACATCCGC (((((.(....).))))) here?
Its folding enthalpy is -39.2 kcal/mol.

What about the Tm [2] of the same sequence?
Its Tm is 52.9 °C.

Which folding enthalpy [1] does the source give for GCGGACGGAAACGTCTGC ((.((((....)))).)) here?
Its folding enthalpy is -36.3 kcal/mol.

What about the Tm [2] of the same sequence?
The Tm was 65.9 °C.

Which results are given for GCGGACTACCGC ((((....))))?
folding enthalpy [1]: -27.9 kcal/mol; Tm [2]: 54 °C

With GCGGAGAAATCCGC (((((....))))) as the sequence, how does the folding enthalpy [1] read?
The folding enthalpy was -29.1 kcal/mol.

What about the Tm [2] of the same sequence?
Its Tm is 61.8 °C.

Which results are given for GCGGAGCGAAAGCACTGC ((.(.((....)).).))?
folding enthalpy [1]: -12.7 kcal/mol; Tm [2]: 50 °C

With GCGGAGCGAAAGCATCGC (((..((....))..))) as the sequence, how does the folding enthalpy [1] read?
The folding enthalpy was -15.7 kcal/mol.

And the Tm [2]?
The Tm was 55.7 °C.

For GCGGAGGACCGC ((((....)))), which folding enthalpy [1] is on record?
The folding enthalpy was -19.5 kcal/mol.

What about the Tm [2] of the same sequence?
Its Tm is 52.4 °C.

Which folding enthalpy [1] does the source give for GCGGAGGCCGC ((((...)))) here?
Its folding enthalpy is -18 kcal/mol.

And the Tm [2]?
Its Tm is 58.9 °C.

Which results are given for GCGGATCACCGC ((((....))))?
folding enthalpy [1]: -25.8 kcal/mol; Tm [2]: 59 °C

For GCGGATCGAAAGATACGC (((.(((....))).))), which folding enthalpy [1] is on record?
The folding enthalpy was -40.3 kcal/mol.

What about the Tm [2] of the same sequence?
Its Tm is 68.7 °C.

With GCGGATCGAAAGATGCGC (((.(((....))).))) as the sequence, how does the folding enthalpy [1] read?
Its folding enthalpy is -38.6 kcal/mol.

And the Tm [2]?
Its Tm is 66.3 °C.

Which folding enthalpy [1] does the source give for GCGGATGCGAAAGCACGC (((..(((....)))))) here?
The folding enthalpy was -15.8 kcal/mol.

And the Tm [2]?
Its Tm is 56.6 °C.

Which folding enthalpy [1] does the source give for GCGGATGGAAACATCCAC (.(((((....))))).) here?
Its folding enthalpy is -14.7 kcal/mol.

What about the Tm [2] of the same sequence?
Its Tm is 45.3 °C.

For GCGGATGGAAACATCTGC ((.((((....)))).)), which folding enthalpy [1] is on record?
The folding enthalpy was -47.5 kcal/mol.

And the Tm [2]?
The Tm was 54.4 °C.

Which results are given for GCGGCAGGAAACCGCCGC (((((.(....).)))))?
folding enthalpy [1]: -30.6 kcal/mol; Tm [2]: 69.3 °C

Which results are given for GCGGCAGTCCGC ((((....))))?
folding enthalpy [1]: -23.7 kcal/mol; Tm [2]: 59.7 °C

With GCGGCCACCCGC ((((....)))) as the sequence, how does the folding enthalpy [1] read?
Its folding enthalpy is -19.8 kcal/mol.

And the Tm [2]?
Its Tm is 59.5 °C.

For GCGGCCGAAAGGCACCGC ((((((....)))..))), which folding enthalpy [1] is on record?
The folding enthalpy was -16.8 kcal/mol.

What about the Tm [2] of the same sequence?
Its Tm is 56 °C.

With GCGGCCGAAAGGCGACGC ((((((....)))..))) as the sequence, how does the folding enthalpy [1] read?
Its folding enthalpy is -17.2 kcal/mol.

What about the Tm [2] of the same sequence?
The Tm was 65.9 °C.

What does the source list for GCGGCCGAAAGGCGCCGC ((((((....)))..)))?
folding enthalpy [1]: -14.9 kcal/mol; Tm [2]: 62.8 °C

What does the source list for GCGGCCGACCGC ((((....))))?
folding enthalpy [1]: -26.7 kcal/mol; Tm [2]: 57.6 °C

Which folding enthalpy [1] does the source give for GCGGCCGGAAACAGCCGC (((((.(....).))))) here?
Its folding enthalpy is -22.9 kcal/mol.

What about the Tm [2] of the same sequence?
The Tm was 64.8 °C.

For GCGGCGAACCGC ((((....)))), which folding enthalpy [1] is on record?
Its folding enthalpy is -18.9 kcal/mol.

And the Tm [2]?
Its Tm is 56.9 °C.

Which results are given for GCGGCGACCGC ((((...))))?
folding enthalpy [1]: -16 kcal/mol; Tm [2]: 55.8 °C

Which folding enthalpy [1] does the source give for GCGGCGCGAAAGCCACGC (((..((....))..))) here?
The folding enthalpy was -20.8 kcal/mol.

What about the Tm [2] of the same sequence?
Its Tm is 61.7 °C.

For GCGGCGCGAAAGCTTCGC (((..((....))..))), which folding enthalpy [1] is on record?
Its folding enthalpy is -16.8 kcal/mol.

What about the Tm [2] of the same sequence?
Its Tm is 54.1 °C.

Which folding enthalpy [1] does the source give for GCGGCGCTCCGC ((((....)))) here?
The folding enthalpy was -14.3 kcal/mol.

And the Tm [2]?
Its Tm is 63.4 °C.

With GCGGCGGGAAACCACCGC ((((.((....)).)))) as the sequence, how does the folding enthalpy [1] read?
The folding enthalpy was -41.7 kcal/mol.

What about the Tm [2] of the same sequence?
The Tm was 60.3 °C.

With GCGGCGTCCGC ((((...)))) as the sequence, how does the folding enthalpy [1] read?
The folding enthalpy was -14.7 kcal/mol.

What about the Tm [2] of the same sequence?
Its Tm is 59.9 °C.

Which folding enthalpy [1] does the source give for GCGGCTACCCGC ((((....)))) here?
Its folding enthalpy is -22.2 kcal/mol.

What about the Tm [2] of the same sequence?
The Tm was 55.7 °C.

With GCGGCTACGAAAGTACGC (((..(((....)))))) as the sequence, how does the folding enthalpy [1] read?
The folding enthalpy was -21.6 kcal/mol.

And the Tm [2]?
The Tm was 47.6 °C.

Which folding enthalpy [1] does the source give for GCGGCTGCCCGC ((((....)))) here?
Its folding enthalpy is -19.4 kcal/mol.

What about the Tm [2] of the same sequence?
Its Tm is 55 °C.

Which folding enthalpy [1] does the source give for GCGGCTGGAAACAGCCAC (.(((((....))))).) here?
Its folding enthalpy is -11.8 kcal/mol.

What about the Tm [2] of the same sequence?
Its Tm is 51.8 °C.

For GCGGCTGGAAACAGTCGC (((.(((....))).))), which folding enthalpy [1] is on record?
The folding enthalpy was -47.4 kcal/mol.

And the Tm [2]?
The Tm was 67.3 °C.

Which folding enthalpy [1] does the source give for GCGGGAGCCCGC ((((....)))) here?
Its folding enthalpy is -20 kcal/mol.

What about the Tm [2] of the same sequence?
The Tm was 56 °C.

For GCGGGAGCGAAAGCTCGC (((..(((....)))))), which folding enthalpy [1] is on record?
Its folding enthalpy is -10.9 kcal/mol.

What about the Tm [2] of the same sequence?
Its Tm is 55.8 °C.

Which results are given for GCGGGCGAAAGCCCCCGC ((((((....)))..)))?
folding enthalpy [1]: -11.2 kcal/mol; Tm [2]: 52.1 °C

For GCGGGCGAAAGCCTCCGC ((((((....)))..))), which folding enthalpy [1] is on record?
The folding enthalpy was -25.8 kcal/mol.

And the Tm [2]?
Its Tm is 53.3 °C.

Which folding enthalpy [1] does the source give for GCGGGCGCGAAAGCGCGC (((..(((....)))))) here?
The folding enthalpy was -7.24 kcal/mol.

And the Tm [2]?
Its Tm is 63 °C.

Which folding enthalpy [1] does the source give for GCGGGGCGAAAGCATCGC (((..((....))..))) here?
Its folding enthalpy is -33.1 kcal/mol.

What about the Tm [2] of the same sequence?
Its Tm is 65.2 °C.

What does the source list for GCGGGGCGAAAGCCATGC ((..(((....)))..))?
folding enthalpy [1]: -27.7 kcal/mol; Tm [2]: 62.4 °C

Which results are given for GCGGGGCGAAAGCCGGGC ((..(((....)))..))?
folding enthalpy [1]: -14.8 kcal/mol; Tm [2]: 56 °C

What does the source list for GCGGGGCGAAAGCGCTGC ((.(.((....)).).))?
folding enthalpy [1]: -35.9 kcal/mol; Tm [2]: 66.4 °C
